From ChEMBL document CHEMBL5058577, “EUbOPEN Chemogenomics Library 2 (Multiplex)” (2022)

System: Fibroblast
Experiment: Multiplex assay against human fibroblast
Assay type: toxicity, cell-based
In short: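 Cells were classed with CellPathfinder machine-learning gating, first as Hoechst high-intensity objects or normal cells, then (normal cells) as healthy, pyknosed or fragmented nuclei, and finally (pyknosed cells) as mitotic or apoptotic. Staining of live cells at seeding used Hoechst33342, BioTracker Green Microtubule Cytoskeleton Dye, MitoTracker Red and Annexin V Alexa Fluor 680, with imaging on a CQ1 microscope at 37°C and 5% CO2 after compound addition. Tubulin, mitochondrial-mass and membrane-permeability phenotypes are per cents of healthy-nucleus cells.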

[1] = 12 h, 1 µM, compound concentration 1 uM, replicate 1
[2] = 12 h, 1 µM, compound concentration 1 uM, replicate 2
[3] = 12 h, 10 µM, compound concentration 10 uM, replicate 1
[4] = 12 h, 10 µM, compound concentration 10 uM, replicate 2
[5] = 24 h, 1 µM, compound concentration 1 uM, replicate 1
[6] = 24 h, 1 µM, compound concentration 1 uM, replicate 2
[7] = 24 h, 10 µM, compound concentration 10 uM, replicate 1
[8] = 24 h, 10 µM, compound concentration 10 uM, replicate 2
[9] = 48 h, 1 µM, compound concentration 1 uM, replicate 1
[10] = 48 h, 1 µM, compound concentration 1 uM, replicate 2
[11] = 48 h, 10 µM, compound concentration 10 uM, replicate 1
[12] = 48 h, 10 µM, compound concentration 10 uM, replicate 2

SMILES: NCCc1cn(S(=O)(=O)c2c(Cl)nc3sccn23)c2ccccc12.O=C(O)C(=O)O
- Population Apoptotic (%) [1]: 45%
- Population Fragmented Nuclei (%) [1]: 20%
- Population Healthy Nuclei (%) [1]: 65%
- Population Hoechst High Intensity Objects (%) [1]: 4%
- Population Membrane Permeable-Phenotype (%) [1]: 0%
- Population Mitochondria Different-Phenotype (%) [1]: 5%
- Population Mitotic Cells (%) [1]: 55%
- Population Normal (%) [1]: 95%
- Population Pyknosed Nuclei (%) [1]: 14%
- Population Tubulin-Different-Phenotype (%) [1]: 40%
- Total Cell Count [1]: 146
- Population Fragmented Nuclei (%) [2]: 34%
- Population Healthy Nuclei (%) [2]: 37%
- Population Hoechst High Intensity Objects (%) [2]: 3%
- Population Membrane Permeable-Phenotype (%) [2]: 13%
- Population Mitochondria Different-Phenotype (%) [2]: 8%
- Population Mitotic Cells (%) [2]: 54%
- Population Normal (%) [2]: 96%
- Population Pyknosed Nuclei (%) [2]: 28%
- Population Tubulin-Different-Phenotype (%) [2]: 62%
- Total Cell Count [2]: 170
- Population Apoptotic (%) [3]: 78%
- Population Fragmented Nuclei (%) [3]: 20%
- Population Healthy Nuclei (%) [3]: 56%
- Population Hoechst High Intensity Objects (%) [3]: 6%
- Population Membrane Permeable-Phenotype (%) [3]: 0%
- Population Mitochondria Different-Phenotype (%) [3]: 40%
- Population Mitotic Cells (%) [3]: 21%
- Population Normal (%) [3]: 93%
- Population Pyknosed Nuclei (%) [3]: 22%
- Population Tubulin-Different-Phenotype (%) [3]: 90%
- Total Cell Count [3]: 177
- Population Apoptotic (%) [4]: 57%
- Population Fragmented Nuclei (%) [4]: 24%
- Population Healthy Nuclei (%) [4]: 44%
- Population Membrane Permeable-Phenotype (%) [4]: 5%
- Population Mitochondria Different-Phenotype (%) [4]: 34%
- Population Mitotic Cells (%) [4]: 42%
- Population Pyknosed Nuclei (%) [4]: 30%
- Population Tubulin-Different-Phenotype (%) [4]: 89%
- Total Cell Count [4]: 219
- Population Apoptotic (%) [5]: 50%
- Population Fragmented Nuclei (%) [5]: 21%
- Population Healthy Nuclei (%) [5]: 64%
- Population Hoechst High Intensity Objects (%) [5]: 3%
- Population Membrane Permeable-Phenotype (%) [5]: 0%
- Population Mitochondria Different-Phenotype (%) [5]: 13%
- Population Mitotic Cells (%) [5]: 50%
- Population Normal (%) [5]: 96%
- Population Pyknosed Nuclei (%) [5]: 13%
- Population Tubulin-Different-Phenotype (%) [5]: 42%
- Total Cell Count [5]: 156
- Population Apoptotic (%) [6]: 46%
- Population Fragmented Nuclei (%) [6]: 35%
- Population Healthy Nuclei (%) [6]: 44%
- Population Hoechst High Intensity Objects (%) [6]: 4%
- Population Membrane Permeable-Phenotype (%) [6]: 18%
- Population Mitochondria Different-Phenotype (%) [6]: 11%
- Population Mitotic Cells (%) [6]: 53%
- Population Normal (%) [6]: 95%
- Population Pyknosed Nuclei (%) [6]: 20%
- Population Tubulin-Different-Phenotype (%) [6]: 70%
- Total Cell Count [6]: 166
- Population Apoptotic (%) [7]: 77%
- Population Fragmented Nuclei (%) [7]: 22%
- Population Healthy Nuclei (%) [7]: 62%
- Population Hoechst High Intensity Objects (%) [7]: 3%
- Population Membrane Permeable-Phenotype (%) [7]: 0%
- Population Mitochondria Different-Phenotype (%) [7]: 58%
- Population Mitotic Cells (%) [7]: 22%
- Population Normal (%) [7]: 96%
- Population Pyknosed Nuclei (%) [7]: 14%
- Population Tubulin-Different-Phenotype (%) [7]: 89%
- Total Cell Count [7]: 193
- Population Apoptotic (%) [8]: 72%
- Population Fragmented Nuclei (%) [8]: 30%
- Population Healthy Nuclei (%) [8]: 51%
- Population Hoechst High Intensity Objects (%) [8]: 7%
- Population Membrane Permeable-Phenotype (%) [8]: 5%
- Population Mitochondria Different-Phenotype (%) [8]: 32%
- Population Mitotic Cells (%) [8]: 27%
- Population Normal (%) [8]: 92%
- Population Pyknosed Nuclei (%) [8]: 18%
- Population Tubulin-Different-Phenotype (%) [8]: 81%
- Total Cell Count [8]: 237
- Population Apoptotic (%) [9]: 50%
- Population Fragmented Nuclei (%) [9]: 27%
- Population Healthy Nuclei (%) [9]: 63%
- Population Hoechst High Intensity Objects (%) [9]: 4%
- Population Membrane Permeable-Phenotype (%) [9]: 2%
- Population Mitochondria Different-Phenotype (%) [9]: 3%
- Population Mitotic Cells (%) [9]: 50%
- Population Normal (%) [9]: 95%
- Population Pyknosed Nuclei (%) [9]: 9%
- Population Tubulin-Different-Phenotype (%) [9]: 46%
- Total Cell Count [9]: 177
- Population Apoptotic (%) [10]: 54%
- Population Fragmented Nuclei (%) [10]: 38%
- Population Healthy Nuclei (%) [10]: 47%
- Population Hoechst High Intensity Objects (%) [10]: 6%
- Population Membrane Permeable-Phenotype (%) [10]: 9%
- Population Mitochondria Different-Phenotype (%) [10]: 17%
- Population Mitotic Cells (%) [10]: 45%
- Population Normal (%) [10]: 93%
- Population Pyknosed Nuclei (%) [10]: 14%
- Population Tubulin-Different-Phenotype (%) [10]: 58%
- Total Cell Count [10]: 166
- Population Apoptotic (%) [11]: 85%
- Population Fragmented Nuclei (%) [11]: 22%
- Population Healthy Nuclei (%) [11]: 65%
- Population Hoechst High Intensity Objects (%) [11]: 7%
- Population Membrane Permeable-Phenotype (%) [11]: 0%
- Population Mitochondria Different-Phenotype (%) [11]: 43%
- Population Mitotic Cells (%) [11]: 14%
- Population Normal (%) [11]: 92%
- Population Pyknosed Nuclei (%) [11]: 12%
- Population Tubulin-Different-Phenotype (%) [11]: 92%
- Total Cell Count [11]: 189
- Population Apoptotic (%) [12]: 75%
- Population Fragmented Nuclei (%) [12]: 31%
- Population Healthy Nuclei (%) [12]: 59%
- Population Hoechst High Intensity Objects (%) [12]: 3%
- Population Membrane Permeable-Phenotype (%) [12]: 3%
- Population Mitochondria Different-Phenotype (%) [12]: 24%
- Population Mitotic Cells (%) [12]: 25%
- Population Normal (%) [12]: 96%
- Population Pyknosed Nuclei (%) [12]: 8%
- Population Tubulin-Different-Phenotype (%) [12]: 74%
- Total Cell Count [12]: 241
